Results as given in ChEMBL document CHEMBL4334444, “Studies of Jatrogossone A as a Reactive Oxygen Species Inducer in Cancer Cellular Models” (J Nat Prod, 2019).
Active and inactive are the calls of the source. The calls are words filed in the database; no cut-off is given here.

Key:
[1] = system: B-ALL; assay: Antiproliferative activity against mouse B-ALL cells expressing wild type BCR-ABL assessed as reduction in cell viability at 1 to 10 uM by CellTiter-Glo assay; format: functional, cell-based
Method in brief: (§1)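 CellTiter-Glo luminescent viability readout. Cells kept at 37 °C under 5% CO2. HMEC primary cells grown in basal medium with growth kit; leukemia lines and murine BCR-ABL (WT, Bax/Bak DKO) cultured per earlier description. Positive controls: staurosporine 25 μM, gambogic acid 10 μM, a toxic quinoline. At least two biological replicates in technical triplicate; luminescence normalized to untreated controls; EC50 computed.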

[2] = system: B-ALL; assay: Antiproliferative activity against mouse B-ALL cells harboring Bax/Bak double knockout mutant assessed as reduction in cell viability at 1 to 10 uM by CellTiter-Glo assay; format: functional, cell-based; method in brief: as §1
[3] = system: KOPN-8; assay: Antiproliferative activity against human KOPN8 cells assessed as reduction in cell viability at 1 to 10 uM by CellTiter-Glo assay; format: functional, cell-based; method in brief: as §1
[4] = system: SEM cells; assay: Antiproliferative activity against human SEM cells assessed as reduction in cell viability at 1 to 10 uM by CellTiter-Glo assay; format: functional, cell-based; method in brief: as §1
[5] = system: KOPN-8; assay: Cell cycle arrest in human KOPN8 cells assessed as decrease in accumulation at S phase at 10 uM incubated for 24 hrs by propidium iodide staining based flow cytometric analysis relative to control; format: functional; conditions: KOPN-8, 24 h
Method in brief: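 KOPN-8 plated at 1.00 × 10^6 cells/plate, held 12 h at 37 °C, treated 24 h at 10 μM; DMSO vehicle and 2 μM staurosporine as controls. Cells fixed in cold methanol, RNase-treated, stained with PI (50 μg/mL); cell-cycle distribution by flow cytometry.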

[6] = system: KOPN-8; assay: Induction of apoptosis in human KOPN8 cells assessed as decrease in viable cells at 10 uM after 24 hrs by Annexin V-FITC and propidium iodide staining based flow cytometry; format: functional, cell-based
Method in brief: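 KOPN-8 cells were plated at 1.00 × 10^6 per plate and held 12 h at 37 °C, then treated 24 h; positive control 2 μM staurosporine, vehicle DMSO. Cells were stained with Annexin V-FITC and PI and analysed by flow cytometry (FACSCalibur). Profiles are representative of three independent biological replicates.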

[7] = system: KOPN-8; assay: Cytotoxicity against human KOPN8 cells assessed as cell viability at 0.95 to 125 uM after 72 hrs in presence of pan caspase inhibitor, Z-VAD-FMK by CellTiter-Glo assay; format: functional, cell-based
[8] = system: KOPN-8; assay: Induction of apoptosis in human KOPN8 cells assessed as increase in cleaved PARP 1 level at 1 to 100 uM after 24 hrs by Western blot analysis; format: functional, cell-based
Method in brief: (§2)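 Western blot of KOPN-8 and MCF-7 lysates made in RIPA-type buffer (Tris pH 7.5, Triton X-100, deoxycholate, SDS) with protease and phosphatase inhibitors. 30 μg protein per lane was run on 4–12% Bis-Tris SDS-PAGE and transferred to nitrocellulose. Blots were probed for cleaved caspase-7 and PARP-1 and detected with IR-dye secondaries. Menadione served as positive control: 10 μM in KOPN-8, 30 μM in MCF-7. Blots are representative of three independent experiments.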

[9] = system: MCF7; assay: Induction of apoptosis in human MCF7 cells assessed as increase in cleaved PARP 1 level at 1 to 100 uM after 24 hrs by Western blot analysis; format: functional, cell-based; method in brief: as §2
[10] = system: B-ALL; assay: Cytotoxicity against BCR-ABL p185-positive mouse B-ALL cells overexpressing human MCL-1 assessed as inhibition of cell viability after 24 hrs by AnnexinV-FITC/propidium iodide staining based flow cytometric analysis; format: functional
[11] = system: B-ALL; assay: Cytotoxicity against BCR-ABL positive p185-positive mouse B-ALL cells expressing human BCL-W assessed as inhibition of cell viability after 24 hrs by AnnexinV-FITC/propidium iodide staining based flow cytometric analysis; format: functional
[12] = system: KOPN-8; assay: Induction of mitochondrial membrane potential loss in human KOPN8 cells at 1 to 3 uM after 24 to 48 hrs by TMRM staining based flow cytometric analysis; format: functional, cell-based
Method in brief: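 TMRM flow cytometry. KOPN-8 (4 × 10^4 or 5 × 10^5 per well) or MCF-7 (2 × 10^4 or 2 × 10^5 per well) were seeded 24 h, then treated 24–48 h. FCCP 10 μM was added 10 min before staining as positive control. Cells were stained with TMRM 100 nM for 0.5 h, then PBS-washed, resuspended in PBS with 1% FBS and analysed by flow cytometry; DAPI flagged compromised cells.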

[13] = system: HMEC; assay: Induction of ROS generation in human HMEC cells at 30 uM incubated for 1 hr by CellROX green reagent based fluorescence assay; format: cell-based
Method in brief: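 CellROX green ROS assay: cells exposed 1 h at 37 °C (30 μM) with DMSO 0.5% (v/v) negative control, menadione 10 μM positive control, ± NAC (100 μM per figure legend). CellROX green added at 5 μM final, 30 min more; washed, fixed in 4% paraformaldehyde 15 min, fluorescence read at 485 ex/535 em. Mean and SD of at least three experiments; two-way ANOVA.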

[14] = Stability in CH3CN assessed as micheal adduct formation by measuring intact compound incubated for 16 hrs in presence of NAC by NMR analysis; format: physicochemical
[15] = Stability in CH3CN assessed as micheal adduct formation by measuring intact compound incubated for 16 hrs in presence of glutathione by NMR analysis; format: physicochemical
[16] = Stability in DMSO assessed as micheal adduct formation by measuring intact compound incubated for 16 hrs in presence of glutathione by LC-MS analysis; format: physicochemical
[17] = system: B-ALL; assay: Antiproliferative activity against mouse B-ALL cells expressing wild type BCR-ABL assessed as reduction in cell viability at 0.1 to 250 uM by CellTiter-Glo assay; format: functional, cell-based; method in brief: as §1
[18] = system: KOPN-8; assay: Antiproliferative activity against human KOPN8 cells assessed as reduction in cell viability at 0.1 to 250 uM by CellTiter-Glo assay; format: functional, cell-based; method in brief: as §1
[19] = system: U2OS; assay: Antiproliferative activity against human U2OS cells assessed as reduction in cell viability at 0.1 to 250 uM by CellTiter-Glo assay; format: functional, cell-based; method in brief: as §1
[20] = system: PBMC; assay: Cytotoxicity against human PBMC cells assessed as reduction in cell viability at 0.1 to 250 uM by CellTiter-Glo assay; format: cell-based; method in brief: as §1
[21] = system: MCF7; assay: Upregulation of Trx expression in human MCF7 at 10 uM after 3 to 6 hrs by Western blot analysis; format: functional, cell-based
Method in brief: (§3)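 Western blot of KOPN-8 or MCF-7 lysates, 30 μg protein per lane on 4–12% Bis-Tris SDS-PAGE and transferred to nitrocellulose. Blots were probed with an oxidative stress defense antibody cocktail (catalase, SOD1, Trx, smooth muscle actin) and tubulin, and detected with IR-dye secondaries on a LI-COR Odyssey.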

[22] = system: MCF7; assay: Induction of cell death in human MCF7 cells at 10 uM after 24 hrs; format: functional, cell-based
[23] = system: MCF7; assay: Upregulation of Trx expression in human MCF7 at 1 uM after 24 hrs by Western blot analysis; format: functional, cell-based; method in brief: as §3

CC(=O)O[C@H]1/C2=C/[C@@H](C)C(=O)C[C@H]3[C@@H](/C=C(\C)C(=O)[C@H]2C[C@H]1C)C3(C)C
inhibition [1]: Active | inhibition [2]: Active | inhibition [3]: Active | inhibition [4]: Active | inhibition at 10 µM [5]: 5% | Activity [6]: Active | Activity [7]: inactive | Activity [8]: Active | Activity [9]: Active | IC50 [10]: 3.31 µM | IC50 [11]: 14.4 µM | Activity [12]: Active | Activity [13]: Toxic | Stability [14]: Stable | Stability [15]: Stable | Stability [16]: Stable

CC1=C2CC(C)(C)/C=C/C(=O)/C(C)=C\C3=C[C@H](C)C[C@]3(O2)C1=O [JATROPHONE]
inhibition [17]: Active | inhibition [18]: Active | inhibition [19]: Active | Activity [20]: Toxic | Activity [21]: inactive | Activity [22]: Active | Activity [23]: inactive
